According to ChEMBL document CHEMBL1130137, “Substituted (pyridylmethoxy)naphthalenes as potent and orally active 5-lipoxygenase inhibitors; synthesis, biological profile, and pharmacokinetics of L-739,010” (J Med Chem, 1997):
pIC50: −log10 of the molar value.

Tests used:
Homo sapiens [1] = species: Homo sapiens; test: Compound was evaluated for production of leukotriene B4 in Ca+2 -ionophore -activated human polymorphonuclear (HPMN) leukocytes.; format: functional
How it was run: (§1)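 LTB4 generation triggered by Ca2+ ionophore A23187 in human peripheral blood polymorphonuclear leukocytes or in human whole blood; inhibitor potency expressed as IC50 (nM).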

Homo sapiens [2] = species: Homo sapiens; test: Compound was evaluated for production of leukotriene B4 in human whole blood (HWB) activated with ionophore A-23187.; format: functional; how it was run: as §1
Ovis aries = test: Compound was tested for inhibition of Ascaris -induced bronchoconstriction in sheep at 2.5 ug/kg intravenous administration; format: functional
How it was run: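 Conscious allergic sheep (n = 4) received an iv bolus of 0.2 mg/kg and then a constant iv infusion of 2.5 µg/kg/min before Ascaris antigen challenge. Percent inhibition was scored separately for the early-phase and late-phase bronchoconstriction.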

Rattus norvegicus [3] = species: Rattus norvegicus; test: Inhibition of LTB4 levels in rat pleural exudates; format: functional
How it was run: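 Rat pleurisy: carrageenan injected into the pleural cavity, followed 16-20 h later by ionophore A23187; LTB4 measured in pleural exudate 6 h after oral dosing; ED50 derived.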

[4] = Compound was tested for inhibition of Ascaris -induced bronchoconstriction in squirrel monkeys; format: functional
Canis familiaris [5] = species: Canis familiaris; test: Inhibition of urinary LTE4 levels in dogs; format: functional, Canis lupus familiaris, Urine
How it was run: (§2)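 Anesthetized dogs receiving iv infusion (µg/kg/min, dose-ranging). Baseline urinary LTE4 excretion measured over 5-7 h after infusion start; ex vivo LTB4 generation by whole blood stimulated with calcium ionophore A23187. ED50 in µg/kg/min.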

Rattus norvegicus [6] = test: compound was tested for inhibition of ovalbumin- induced dyspnea in inbred hyperreactive rats at 0.5 mg/kg; format: functional
Canis familiaris [7] = test: Ex Vivo generation of LTB4 by whole blood stimulated with calcium ionophore A-23187 in anesthetized dogs; format: functional, Canis lupus familiaris; how it was run: as §2
[8] = molecular target: T1, Polyunsaturated fatty acid 5-lipoxygenase (Homo sapiens, UniProt P09917); test: Inhibition of oxidation of arachidonic acid by human 5-Lipoxygenase using spectrophotometric assay; format: functional
T1 sequence (P09917 whole entry): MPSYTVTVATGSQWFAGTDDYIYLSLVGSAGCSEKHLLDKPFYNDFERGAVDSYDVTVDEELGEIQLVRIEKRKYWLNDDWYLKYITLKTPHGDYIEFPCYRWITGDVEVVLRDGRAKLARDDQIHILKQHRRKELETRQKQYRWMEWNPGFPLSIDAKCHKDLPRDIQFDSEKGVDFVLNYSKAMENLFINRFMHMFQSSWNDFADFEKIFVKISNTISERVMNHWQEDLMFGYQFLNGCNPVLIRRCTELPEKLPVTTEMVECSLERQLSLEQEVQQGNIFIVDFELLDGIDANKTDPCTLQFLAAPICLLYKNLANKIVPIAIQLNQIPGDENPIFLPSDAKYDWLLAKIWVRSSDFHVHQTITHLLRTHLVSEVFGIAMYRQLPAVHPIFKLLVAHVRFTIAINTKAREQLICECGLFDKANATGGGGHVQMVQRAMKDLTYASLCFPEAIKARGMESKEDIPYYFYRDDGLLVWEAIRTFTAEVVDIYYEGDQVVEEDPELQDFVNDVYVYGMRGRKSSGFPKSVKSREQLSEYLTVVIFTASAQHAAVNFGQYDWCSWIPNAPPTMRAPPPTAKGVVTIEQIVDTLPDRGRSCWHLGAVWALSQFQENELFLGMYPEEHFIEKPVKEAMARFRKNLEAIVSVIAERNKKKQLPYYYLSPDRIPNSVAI
How it was run: (§3)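 Soluble extracts of Sf9 insect cells overexpressing human 5-LO; arachidonic acid oxidation followed spectrophotometrically as 5-H(P)ETE production; IC50 values.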

[9] = Plasma half-life in rats in the presence of PEG 400/water(3:1); format: ADME, organism-based; settings: rat
[10] = Plasma half-life in dogs in the presence of PEG 400/water(3:1); format: ADME, organism-based, Canis lupus familiaris; settings: dog
How it was run: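 Dog PK: free base given iv in PEG-400/water (3:1); plasma levels followed and half-life estimated from the intravenous administration.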

[11] = molecular target: T1, Polyunsaturated fatty acid 5-lipoxygenase; test: Compound was evaluated for the potency to inhibit oxidation of arachidonic acid by human recombinant 5-Lipoxygenase using a spectrophotometric assay; format: functional; how it was run: as §3
[12] = Maximum concentration of unchanged drug in rat plasma in the period 0-24 hr after dosing; format: ADME, organism-based
How it was run: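 Rats dosed orally as HCl salt in 0.5% methocel suspension (10 mL/kg); jugular blood drawn before dosing and 0.5, 1, 2, 4, 6, 8, 10, 24 h after. Plasma deproteinized with equal volume acetonitrile; parent drug measured by reverse-phase HPLC peak area against standard curves from spiked rat plasma.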

[13] = Bioavailability in rat (Sprague-Dawley) (male); format: ADME, organism-based; settings: in vivo
How it was run: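 Oral dosing as HCl salt in 0.5% methocel suspension at 20 mg/kg (10 mL/kg); iv dosing of free base in PEG-400/water (3:1) at 5 mg/kg into jugular vein. Serial jugular blood to 24 h; plasma protein precipitated with acetonitrile, parent quantified by reverse-phase HPLC against spiked-plasma standards. F = (AUCpo × dose_iv)/(AUCiv × dose_po) × 100, over 0-24 h.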

Row | SMILES | pIC50 (Homo sapiens [1]) | pIC50 (Homo sapiens [2]) | pIC50 [8] | also measured
1 | N#Cc1cc(-c2ccoc2)c2ccc(OCc3cncc(C4(O)CCOCC4)c3)cc2c1 | 8.00 | 7.00 | 7.00 | 
2 | N#Cc1cc(-c2ccoc2)c2ccc(OCc3csc(C4(O)CCOCC4)n3)cc2c1 | 8.05 | 6.52 | 6.80 | 
3 | N#Cc1cc(-c2ccoc2)c2ccc(OCc3ccc4ccc(C5(O)CCOCC5)cc4n3)cc2c1 | 7.36 |  | 6.00 | 
4 | N#Cc1cc(-c2ccoc2)c2ccc(OCc3ccnc(C4(O)CCOCC4)c3)cc2c1 | 8.30 | 6.60 |  | pIC50 [11]: 6.46
5 | N#Cc1cc(-c2ccoc2)c2ccc(OCc3cccc(C4(O)CCOCC4)c3)cc2c1 |  |  |  | Cmax [12]: 1000 nM; bioavailability [13]: < 5%
6 | CC(C)(C)Sc1c(CC(C)(C)C(=O)O)n(Cc2ccc(Cl)cc2)c2ccc(OCc3ccc4ccccc4n3)cc12 [QUIFLAPON] |  |  |  | inhibition in vivo at 0.0025 mg/kg (Ovis aries): > 75%; ED50 (Rattus norvegicus [3]): 0.15 mg/kg; Inhibition [4]: 71%; ED50 (Canis familiaris [5]): 1 µg/min/kg; inhibition in vivo at 0.5 mg/kg (Rattus norvegicus [6]): 56%; ED50 (Canis familiaris [7]): 0.5 µg/min/kg
7 | CC(c1cc2ccccc2s1)N(O)C(N)=O (stereo not given) [ZILEUTON] |  | 5.70 |  | 

Further compounds by rising pIC50 (Homo sapiens [1]), results first:

Row | pIC50 (Homo sapiens [1]) | pIC50 (Homo sapiens [2]) | pIC50 [8] | SMILES | also measured
8 | 8.46 | 7.30 | 7.15 | N#Cc1cc(-c2ccoc2)c2ccc(OCc3cc(C4(O)CCOCC4)ccn3)cc2c1 | 
9 | 8.51 | 7.17 | 7.10 | N#Cc1cc(-c2ccoc2)c2ccc(COc3cccc(C4(O)CC5COC(C4)O5)n3)cc2c1 (stereo not given) | 
10 | 8.80 | 7.38 | 7.70 | N#Cc1cc(-c2ccoc2)c2ccc(OCc3cccc(C4(O)CC5COC(C4)O5)n3)cc2c1 (stereo not given) | inhibition in vivo at 0.0025 mg/kg (Ovis aries): 50%; ED50 (Rattus norvegicus [3]): 0.3 mg/kg; Inhibition [4]: 53%; ED50 (Canis familiaris [5]): 0.23 µg/min/kg; inhibition in vivo at 0.5 mg/kg (Rattus norvegicus [6]): 60%; ED50 (Canis familiaris [7]): 0.45 µg/min/kg; half-life [9]: 5 h; half-life [10]: 16 h
11 | 9.22 | 7.52 |  | N#Cc1cc(-c2ccoc2)c2ccc(OCc3cccc(C4(O)CCOCC4)n3)cc2c1 | pIC50 [11]: 7.82
